Several values for one entry are separate records, joined by “and”; a condition that tells them apart may be missing. Equal entries are not always repeated.
Legend:
Mus musculus [1] = assay: Removal of [238Pu] (i.v.) from mice by ligand injected 30 uM/kg orally at 3 min normally fed after iv injection from feces and GI contents; assay type: functional
Outline: (§1)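 Normally fed mice got iv 238Pu(IV) citrate, then ligand 30 µmol/kg by gastric tube at 3 min, in 0.14 M NaCl pH 7.4 with weight-adjusted volume. The mice were killed at 24 h, with five per cage and excreta pooled per cage. Pu was counted by liquid scintillation alpha counting and reported as %ID normalized to 100% recovery.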

Mus musculus [2] = assay: Removal of [238Pu] (i.v.) from mice by ligand injected 30 uM/kg intraperitoneally at 1 hr from kidneys; assay type: functional, Kidney
Outline: (§2)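 238Pu(IV) citrate given iv to mice; ligand 30 µmol/kg (in 0.14 M NaCl, pH 7.4, volume scaled to body weight) injected ip at 1 h; killed at 24 h. Five mice per cage, excreta pooled per cage, chow from 4 h. Tissue and excreta Pu were counted by liquid scintillation alpha counting and given as %ID normalized to 100% recovery, mean ± SD.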

Mus musculus [3] = assay: Removal of [238Pu] (i.v.) from mice by ligand injected 30 uM/kg intraperitoneally at 1 hr from liver tissue; assay type: functional; outline: as §2
Mus musculus [4] = assay: Removal of [238Pu] (i.v.) from mice by ligand injected 30 uM/kg orally at 3 min normally fed after iv injection from kidneys; assay type: functional, Kidney; outline: as §1
Mus musculus [5] = assay: Removal of [238Pu] (i.v.) from mice by ligand injected 30 uM/kg orally at 3 min normally fed after iv injection from whole body; assay type: functional; outline: as §1
Mus musculus [6] = assay: Removal of [238Pu] (i.v.) from mice by ligand injected 30 uM/kg orally at 3 min fasted after iv injection from liver tissue; assay type: functional
Outline: (§3)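 Mice fasted 16 h got iv 238Pu(IV) citrate, then ligand 30 µmol/kg by gastric tube at 3 min (HOPO in 0.14 M NaCl, pH 7.4; weight-adjusted volume). Chow was given at 4 h and the mice were killed at 24 h. Tissues and pooled per-cage excreta were liquid-scintillation alpha-counted and expressed as %ID normalized to 100% recovery.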

Mus musculus [7] = assay: Removal of [238Pu] (i.v.) from mice by ligand injected 30 uM/kg intraperitoneally at 1 hr from urine excretia; assay type: functional; outline: as §2
Mus musculus [8] = assay: Removal of [238Pu] (i.v.) from mice by ligand injected 30 uM/kg orally at 3 min normally fed after iv injection from liver tissue; assay type: functional; outline: as §1
Mus musculus [9] = assay: Removal of [238Pu] (i.v.) from mice by ligand injected 30 uM/kg orally at 3 min fasted after iv injection from soft tissue; assay type: functional; outline: as §3
Mus musculus [10] = assay: Removal of [238Pu] (i.v.) from mice by ligand injected 30 uM/kg orally at 3 min fasted after iv injection from urine excretia; assay type: functional; outline: as §3
Mus musculus [11] = assay: Removal of [238Pu] (i.v.) from mice by ligand injected 30 umol/kg intraperitoneally at 1 hr from skeleton; assay type: functional; outline: as §2
Mus musculus [12] = assay: Removal of [238Pu] (i.v.) from mice by ligand injected 30 uM/kg orally at 3 min fasted after iv injection from whole body; assay type: functional; outline: as §3
Mus musculus [13] = assay: Removal of [238Pu] (i.v.) from mice by ligand injected 30 uM/kg intraperitoneally at 1 hr from skeleton; assay type: functional; outline: as §2
Mus musculus [14] = assay: Removal of [238Pu] (i.v.) from mice by ligand injected 30 uM/kg ip at 1 hr from feces and GI contents; assay type: functional
Outline: (§4)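 Mice received iv 238Pu(IV) citrate, then ip ligand (30 µmol/kg, 0.14 M NaCl pH 7.4) at 1 h. Feces plus GI contents were collected to 24 h kill, pooled per five-mouse cage and alpha-counted by liquid scintillation. Values are %ID normalized to total recovery. SD applies only to multiply replicated groups.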

Mus musculus [15] = assay: Removal of [238Pu] (i.v.) from mice by ligand injected orally at 3 min normally fed after iv injection from skeleton; assay type: functional; outline: as §1
Mus musculus [16] = assay: Removal of [238Pu] (i.v.) from mice by ligand injected 30 uM/kg intraperitoneally at 1 hr from soft tissue; assay type: functional; outline: as §2
Mus musculus [17] = assay: Removal of [238Pu] (i.v.) from mice by ligand injected 30 uM/kg orally at 3 min fasted after iv injection from feces and GI contents; assay type: functional; outline: as §3
Mus musculus [18] = assay: Removal of [238Pu] (i.v.) from mice by ligand injected 30 uM/kg at 3 min normally fed after iv injection from urine excretia; assay type: functional; outline: as §1
Mus musculus [19] = assay: Removal of [238Pu] (i.v.) from mice by ligand injected 30 uM/kg orally at 3 min normally fed after iv injection from soft tissue; assay type: functional; outline: as §1
Mus musculus [20] = assay: Removal of [238Pu] (i.v.) from mice by ligand injected 30 uM/kg intraperitoneally at 1 hr from whole body; assay type: functional; outline: as §2
Mus musculus [21] = assay: Removal of [238Pu] (i.v.) from mice by ligand injected 30 uM/kg ip at 1 hr and orally at 3 min after iv injection from kidneys; assay type: functional, Kidney
Outline: (§5)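 Kidney Pu (%ID) at 24 h after iv 238Pu(IV) citrate was measured in mice given ligand 30 µmol/kg by one of two routes: ip at 1 h, or by gastric tube at 3 min to 16 h-fasted or normally fed mice. Kidneys were alpha-counted by liquid scintillation, and data were normalized to 100% recovery.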

Mus musculus [22] = assay: Removal of [238Pu] (i.v.) from mice by ligand injected 30 uM/kg orally at 3 min fasted after iv injection from skeleton; assay type: functional; outline: as §3
Mus musculus [23] = assay: Removal of [238Pu] (i.v.) from mice by ligand injected 30 uM/Kg orally at 3 min fasted after iv injection from whole body; assay type: functional; outline: as §3
Mus musculus [24] = assay: Removal of [238Pu] (i.v.) from mice by ligand injected 30 uM/Kg orally at 3 min fasted after iv injection from feces and GI contents; assay type: functional; outline: as §3
Mus musculus [25] = assay: Removal of [238Pu] (i.v.) from mice by ligand injected 30 uM/Kg orally at 3 min fasted after iv injection from skeleton; assay type: functional; outline: as §3
Mus musculus [26] = assay: Removal of [238Pu] (i.v.) from mice by ligand injected 30 uM/Kg intraperitoneally at 1 hr from urine excretia; assay type: functional; outline: as §2
Mus musculus [27] = assay: Removal of [238Pu] (i.v.) from mice by ligand injected 30 uM/Kg orally at 3 min fasted after iv injection from soft tissue; assay type: functional; outline: as §3
Mus musculus [28] = assay: Removal of [238Pu] (i.v.) from mice by ligand injected 30 uM/Kg orally at 3 min fasted after iv injection from urine excretia; assay type: functional; outline: as §3
Mus musculus [29] = assay: Removal of [238Pu] (i.v.) from mice by ligand injected 30 uM/Kg orally at 3 min fasted after iv injection from liver tissue; assay type: functional; outline: as §3
Mus musculus [30] = assay: Removal of [238Pu] (i.v.) from mice by ligand injected 30 uM/Kg intraperitoneally at 1 hr from skeleton; assay type: functional; outline: as §2
Mus musculus [31] = assay: Removal of [238Pu] (i.v.) from mice by ligand injected 30 uM/Kg intraperitoneally at 1 hr from soft tissue; assay type: functional; outline: as §2
Mus musculus [32] = assay: Removal of [238Pu] (i.v.) from mice by ligand injected 30 uM/Kg intraperitoneally at 1 hr from whole body; assay type: functional; outline: as §2
Mus musculus [33] = assay: Removal of [238Pu] (i.v.) from mice by ligand injected 30 uM/Kg intraperitoneally at 1 hr from kidneys; assay type: functional, Kidney; outline: as §2
Mus musculus [34] = assay: Removal of [238Pu] (i.v.) from mice by ligand injected 30 uM/Kg ip at 1 hr and orally at 3 min after iv injection from kidneys; assay type: functional, Kidney; outline: as §5
Mus musculus [35] = assay: Removal of [238Pu] (i.v.) from mice by ligand injected 30 uM/Kg ip at 1 hr from feces and GI contents; assay type: functional; outline: as §4
Mus musculus [36] = assay: Removal of [238Pu] (i.v.) from mice by ligand injected 30 uM/Kg intraperitoneally at 1 hr from liver tissue; assay type: functional; outline: as §2

| SMILES | ID (Mus musculus [1]) [%] | ID (Mus musculus [2]) | ID (Mus musculus [3]) | ID (Mus musculus [4]) [%] | ID (Mus musculus [5]) [%] | ID (Mus musculus [6]) | ID (Mus musculus [7]) | ID (Mus musculus [8]) [%] | ID (Mus musculus [9]) | ID (Mus musculus [10]) [%] | ID (Mus musculus [12]) | ID (Mus musculus [13]) [%] | ID (Mus musculus [14]) | ID (Mus musculus [15]) [%] | ID (Mus musculus [16]) | ID (Mus musculus [17]) | ID (Mus musculus [18]) [%] | ID (Mus musculus [19]) [%] | ID (Mus musculus [20]) | ID (Mus musculus [21]) [%] | further results |
| --- | --- | --- | --- | --- | --- | --- | --- | --- | --- | --- | --- | --- | --- | --- | --- | --- | --- | --- | --- | --- | --- |
| O=C(NCCCN(CCCCN(CCCNC(=O)c1cccc(=O)n1O)C(=O)c1cccc(=O)n1O)C(=O)c1cccc(=O)n1O)c1cccc(=O)n1O | 57 | 0.2% and 0.1% | 8.9% and 5.4% | 0.2 | 16 | 11% and 4.2% | 25% and 21% | 5.9 | 1.3% and 1.1% | 26 | 24% and 14% | 8 | 57% and 65% | 8.8 | 1.6% and 0.8% | 51% and 60% | 27 | 1.5 | 18% and 14% | 0.1 | ID (Mus musculus [11]): 7.5%; ID (Mus musculus [22]): 12% and 8% |
| Cn1ccc(C(=O)NCCCN(CCCCN(CCCNC(=O)c2ccn(C)c(=O)c2O)C(=O)c2cccc(=O)n2O)C(=O)c2cccc(=O)n2O)c(O)c1=O | 58 | 0.2% | 11% | 0.1 | 11 | 2.2% | 27% | 2.4 | 0.8% | 28 | 11% | 9.1 | 51% | 7.4 | 1% | 61% | 31 | 0.9 | 22% | 0.09 | ID (Mus musculus [22]): 7.8% |
| O=C([O-])CN(CCN(CC(=O)[O-])CC(=O)[O-])CCN(CC(=O)[O-])CC(=O)[O-].[Ca+2].[Na+].[Na+].[Na+] [PENTETATE CALCIUM TRISODIUM] | – | – | – | – | – | – | – | – | – | – | – | – | – | – | – | – | – | – | – | – | ID (Mus musculus [23]): 79%; ID (Mus musculus [24]): 6.5%; ID (Mus musculus [25]): 40%; ID (Mus musculus [26]): 55%; ID (Mus musculus [27]): 5.1%; ID (Mus musculus [28]): 15%; ID (Mus musculus [29]): 33%; ID (Mus musculus [30]): 14%; ID (Mus musculus [31]): 2.9%; ID (Mus musculus [32]): 37%; ID (Mus musculus [33]): 1.2%; ID (Mus musculus [34]): 0.7%; ID (Mus musculus [35]): 8.4%; ID (Mus musculus [36]): 19% |
